Each structure is given as a SMILES string. Activity calls are given as the source filed them. No cut-off for these calls is given here.

The test system of assay [1] is Leishmania amazonensis. As to the kind of experiment: Antiparasitic activity against Leishmania amazonensis MHOM/BR/75/LTB0016 promastigotes assessed as inhibition of cellular proliferation incubated for 24 hrs by CFSE staining based flow cytometry. It counts as functional, organism-based. In a few lines: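 Promastigotes (2.5 × 10^7 cells/mL) were washed in PBS and stained with 10 μM CFSE in PBS/0.1% albumin for 15 min at 26 °C. Staining was stopped with ice-cold medium. Cells were resuspended at 1.0 × 10^6 cells/mL with compound (3−96 μM) or 0.2% DMSO for 24 h at 26 °C. Fluorescence was read by flow cytometry. Histograms are representative of three experiments.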

The test system of assay [2] is Leishmania amazonensis. As to the kind of experiment: Antiparasitic activity against Leishmania amazonensis MHOM/BR/75/LTB0016 promastigotes assessed as inhibition of cellular proliferation at 96 uM incubated for 24 hrs in presence of 300 uM GSSG by Neubauer chamber based assay. The class given is functional, organism-based. In a few lines:
(§1)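 Promastigotes were preincubated with GSH, GSSG or NAC (300 μM final, in PBS) and then grown 24 h at 26 °C in Schneider medium with 96 μM compound (in DMSO) or vehicle (0.2% DMSO). Proliferation was counted in a Neubauer chamber. Mean ± SE of three experiments.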

Assay [3] relates to Leishmania amazonensis. As to the kind of experiment: Induction of intracellular ROS generation in Leishmania amazonensis MHOM/BR/75/LTB0016 promastigotes incubated for 24 hrs by H2DCFDA dye based assay. It counts as functional, organism-based. In a few lines:
(§2)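 Promastigotes (5 × 10^6 cells/mL) were cultured 24 h at 26 °C with compound (3−96 μM) or vehicle, then resuspended in HBSS at 1 × 10^7 cells/mL. They were loaded with 20 μM H2DCFDA for 20 min at 26 °C and read by flow cytometry. Results are fold increase over control, mean ± SE of three experiments.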

Assay [4] relates to Leishmania amazonensis. As to the kind of experiment: Induction of ultrastructural alterations in Leishmania amazonensis MHOM/BR/75/LTB0016 promastigotes assessed as extensive swelling of parasite mitochondria at 12 to 96 uM incubated for 24 hrs by transmission electron microscopy. The class given is functional, organism-based. An outline of the steps: (§3)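 Promastigotes (5 × 10^6 cells/mL) were treated for 24 h at 26 °C in Schneider medium with compound at 12, 24 or 96 μM. They were fixed in 2.5% glutaraldehyde in 0.1 M cacodylate (pH 7.2) for 40 min and postfixed in 1% OsO4, 0.8% potassium ferricyanide and 2.5 mM CaCl2 for 20 min. Cells were acetone-dehydrated and resin-embedded. Ultrathin sections were stained with uranyl acetate and lead citrate and examined by transmission electron microscopy.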

Assay [5] concerns Leishmania amazonensis. As to the kind of experiment: Antiparasitic activity against Leishmania amazonensis MHOM/BR/75/LTB0016 promastigotes assessed as inhibition of cellular proliferation at 96 uM incubated for 24 hrs in presence of 300 uM NAC by Neubauer chamber based assay. The class given is functional, organism-based. An outline of the steps: as §1
Assay [6] concerns Leishmania amazonensis. As to the kind of experiment: Induction of ultrastructural alterations in Leishmania amazonensis MHOM/BR/75/LTB0016 promastigotes assessed as washed-out appearance of mitochondria matrix and loss of cristae at 96 uM incubated for 24 hrs by transmission electron microscopy. The class given is functional, organism-based. An outline of the steps:
as §3

Assay [7] relates to Leishmania amazonensis. As to the kind of experiment: Induction of intracellular ROS generation in Leishmania amazonensis MHOM/BR/75/LTB0016 promastigotes at 96 uM incubated for 24 hrs in presence of NAC by H2DCFDA dye based assay. The class given is functional, organism-based. In a few lines: (§4)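 Cultures held GSH, GSSG or NAC (300 μM final, in PBS) together with 96 μM compound or 0.2% DMSO for 24 h at 26 °C in Schneider medium. Cells were then stained with H2DCFDA (20 μM, 20 min, 26 °C, in HBSS) and read by flow cytometry. Results are fold ROS increase versus control, mean ± SE of three experiments.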

Assay [8] relates to Leishmania amazonensis. As to the kind of experiment: Induction of ultrastructural alterations in Leishmania amazonensis MHOM/BR/75/LTB0016 promastigotes assessed as appearance of endoplasmic profiles surrounding cellular structures and cytosolic vacuolization at 12 uM incubated for 24 hrs by transmission electron microscopy. The class given is functional, organism-based. An outline of the steps:
as §3

In assay [9] the test system is Leishmania amazonensis. As to the kind of experiment: Induction of membrane potential depolarization in Leishmania amazonensis MHOM/BR/75/LTB0016 promastigotes assessed as reduction in mitochondrial membrane potential incubated for 24 hrs by JC1 dye based fluorescence assay. The class given is functional, organism-based. In a few lines: (§5)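 Promastigotes (5 × 10^6 cells/mL) were treated for 24 h with compound (3−96 μM) or 0.2% DMSO, then resuspended in HBSS at 1 × 10^7 cells/mL. They were stained with JC-1 (10 μg/mL, 10 min, 26 °C) and washed twice. Emission was read at 590 and 530 nm (excitation 480 nm), and the 590/530 ratio gives relative ΔΨm. FCCP 20 μM for 20 min served as positive control. Mean ± SE of three experiments.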

Assay [10] deals with Leishmania amazonensis. As to the kind of experiment: Induction of ultrastructural alterations in Leishmania amazonensis MHOM/BR/75/LTB0016 promastigotes assessed as concentric membrane structures formation inside organelle at 12 to 96 uM incubated for 24 hrs by transmission electron microscopy. The class given is functional, organism-based. In a few lines:
as §3

Assay [11] deals with Leishmania amazonensis. As to the kind of experiment: Induction of intracellular ROS generation in Leishmania amazonensis MHOM/BR/75/LTB0016 promastigotes at 96 uM incubated for 24 hrs in presence of GSH by H2DCFDA dye based assay. It counts as functional, organism-based. An outline of the steps: as §4
Assay [12] has as its system Leishmania amazonensis. As to the kind of experiment: Antiparasitic activity against Leishmania amazonensis MHOM/BR/75/LTB0016 promastigotes assessed as inhibition of cellular proliferation incubated for 48 hrs by CFSE staining based flow cytometry. The class given is functional, organism-based. The conditions noted are these: MHOM/BR/75/LTB0016, 48 h. (A flow cytometer gives signals particle by particle.)

The test system of assay [13] is Leishmania amazonensis. As to the kind of experiment: Induction of intracellular ROS generation in Leishmania amazonensis MHOM/BR/75/LTB0016 promastigotes at 96 uM incubated for 24 hrs in presence of GSSG by H2DCFDA dye based assay. It counts as functional, organism-based. In a few lines:
as §4

Assay [14] relates to Leishmania amazonensis. As to the kind of experiment: Induction of membrane potential depolarization in Leishmania amazonensis MHOM/BR/75/LTB0016 promastigotes assessed as reduction in mitochondrial membrane potential at 96 uM incubated for 24 hrs by JC1 dye based fluorescence assay. The class given is functional. To be noted: MHOM/BR/75/LTB0016, 24 h. In a few lines:
as §5

Assay [15] relates to Leishmania amazonensis. As to the kind of experiment: Induction of intracellular ROS generation in Leishmania amazonensis MHOM/BR/75/LTB0016 promastigotes at 96 uM incubated for 24 hrs by H2DCFDA dye based assay. It counts as functional. An outline of the steps:
as §2

Assay [16] concerns Leishmania amazonensis. As to the kind of experiment: Antiparasitic activity against Leishmania amazonensis MHOM/BR/75/LTB0016 promastigotes assessed as inhibition of cellular proliferation at 96 uM incubated for 24 hrs by Neubauer chamber based assay. The class given is functional. The conditions noted are these: MHOM/BR/75/LTB0016, 24 h. An outline of the steps:
(§6)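 Strain MHOM/BR/75/LTB0016 promastigotes were grown at 26 °C in Schneider medium (pH 7.2) with 10% heat-inactivated FCS, penicillin and streptomycin. They were seeded at 1.0 × 10^6 cells/mL with compound (3−96 μM) or DMSO vehicle (0.2% final) for 24 h at 26 °C. Density was counted in a Neubauer chamber. IC50 came from logarithmic regression. Mean ± SE of three experiments.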

Assay [17] deals with Leishmania amazonensis. As to the kind of experiment: Induction of ultrastructural alterations in Leishmania amazonensis MHOM/BR/75/LTB0016 promastigotes assessed as rupture of trans-Golgi network at 24 uM incubated for 24 hrs by transmission electron microscopy.
Assay [18] has as its system Leishmania amazonensis. As to the kind of experiment: Antiparasitic activity against Leishmania amazonensis MHOM/BR/75/LTB0016 promastigotes assessed as inhibition of cellular proliferation incubated for 24 hrs by Neubauer chamber based assay. It counts as functional, organism-based. An outline of the steps: as §6
For assay [19], the system named is Leishmania amazonensis. As to the kind of experiment: Antiparasitic activity against Leishmania amazonensis MHOM/BR/75/LTB0016 promastigotes assessed as inhibition of cellular proliferation at 96 uM incubated for 24 hrs in presence of 300 uM GSH by Neubauer chamber based assay. It counts as functional, organism-based. In a few lines: as §1
The test system of assay [20] is Leishmania amazonensis. As to the kind of experiment: Induction of ultrastructural alterations in Leishmania amazonensis MHOM/BR/75/LTB0016 promastigotes assessed as inner mitochondrial membrane damage with washed-out matrix appearance and decreased matrix electron density at 12 to 96 uM incubated for 24 hrs by transmission electron microscopy. The class given is functional, organism-based. An outline of the steps: as §3

The test system of assay [21] is Leishmania amazonensis. As to the kind of experiment: Induction of ultrastructural alterations in Leishmania amazonensis MHOM/BR/75/LTB0016 promastigotes assessed as cytoplasmic vacuolization at 12 uM incubated for 24 hrs by transmission electron microscopy.
Assay [22] deals with Leishmania amazonensis. As to the kind of experiment: Induction of membrane potential depolarization in Leishmania amazonensis MHOM/BR/75/LTB0016 promastigotes assessed as reduction in mitochondrial membrane potential at 20 uM incubated for 24 hrs by JC1 dye based fluorescence assay. To be noted: MHOM/BR/75/LTB0016, 24 h, read-out: INH.
Assay [23] relates to Leishmania amazonensis. As to the kind of experiment: Induction of intracellular ROS generation in Leishmania amazonensis MHOM/BR/75/LTB0016 promastigotes at 96 uM incubated for 48 hrs by H2DCFDA dye based assay. The class given is functional.
The next assay deals with Leishmania braziliensis. As to the kind of experiment: Induction of intracellular ROS generation in Leishmania braziliensis promastigotes at 500 uM incubated for 72 hrs by H2DCFDA dye based assay.

In general, IC50 refers to the concentration needed to halve the response being measured. As to `O=c1cc(-c2ccc(O)cc2)oc2cc(O)cc(O)c12` [APIGENIN], the inhibition result in the assay with Leishmania amazonensis [1] and in the assay on Leishmania amazonensis [18] was “Dose-dependent effect” each time. In addition, the result with Leishmania amazonensis [2], in the assay on Leishmania amazonensis [4], in the assay on Leishmania amazonensis [6], in the assay with Leishmania amazonensis [8], with Leishmania amazonensis [10] and in the assay with Leishmania amazonensis [13] was Active. Besides, the outcome in the assay on Leishmania amazonensis [17], in the assay with Leishmania amazonensis [20] and in the assay on Leishmania amazonensis [21] was Active. In addition, the Activity result in the assay with Leishmania amazonensis [3] and with Leishmania amazonensis [9] was “Dose-dependent effect” each time. Besides, the result in the assay with Leishmania amazonensis [5], with Leishmania amazonensis [7], with Leishmania amazonensis [11] and in the assay on Leishmania amazonensis [19] was inactive. Moreover, the IC50 in the assay on Leishmania amazonensis [12] is 31.4 µM; in the assay on Leishmania amazonensis [18] (MHOM/BR/75/LTB0016, 24 h), 23.7 µM. Besides, the inhibition at 96 µM was 78.3% with Leishmania amazonensis [14] and 75% with Leishmania amazonensis [16]. Also, the “fold change (FC)” value in the assay with Leishmania amazonensis [15] came to 2.9.

Turning to `N#CC(C#N)=NNc1ccc(OC(F)(F)F)cc1`, the inhibition at 20 µM in the assay on Leishmania amazonensis [22] is 79.8%.

For `O=c1c(O)c(-c2ccc(O)c(O)c2)oc2cc(O)cc(O)c12` [QUERCETIN], in the assay with Leishmania amazonensis [23], the “fold change (FC)” value worked out at 4.4.

Regarding `O=C(O[C@@H]1Cc2c(O)cc(O)cc2O[C@@H]1c1cc(O)c(O)c(O)c1)c1cc(O)c(O)c(O)c1` [EPIGALOCATECHIN GALLATE], in the assay with Leishmania braziliensis, the “fold change (FC)” value is reported as 2.9.

(Values after ChEMBL document CHEMBL3580591, “Effect of Apigenin on Leishmania amazonensis Is Associated with Reactive Oxygen Species Production Followed by Mitochondrial Dysfunction” (J Nat Prod, 2015).)
